Assay [1] is described as follows: reducers of endogenous Her2 protein level, primary screen, SKBR3 breast tumor cells, AlphaScreen, ATP viability (AID 461;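 active = Her2 level under about 52% in both replicate screens, with viability over 70% of control, limit read from the data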;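 for Her2 level: lower value means less Her2 protein in the cells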;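 for viability: percent of carrier control wells set as 100% viability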). The following applies: 18-24 h, measured here: SKBR3 viability, ATP luminescence, at 10 µM.
For assay [2], the target named is Receptor tyrosine-protein kinase erbB-2 (Homo sapiens) (UniProt P04626). The description is as above. The note with it: 18-24 h, at 10 µM, stronger effect = lower value.
Receptor tyrosine-protein kinase erbB-2 (Homo sapiens), sequence (P04626 whole entry, looked up): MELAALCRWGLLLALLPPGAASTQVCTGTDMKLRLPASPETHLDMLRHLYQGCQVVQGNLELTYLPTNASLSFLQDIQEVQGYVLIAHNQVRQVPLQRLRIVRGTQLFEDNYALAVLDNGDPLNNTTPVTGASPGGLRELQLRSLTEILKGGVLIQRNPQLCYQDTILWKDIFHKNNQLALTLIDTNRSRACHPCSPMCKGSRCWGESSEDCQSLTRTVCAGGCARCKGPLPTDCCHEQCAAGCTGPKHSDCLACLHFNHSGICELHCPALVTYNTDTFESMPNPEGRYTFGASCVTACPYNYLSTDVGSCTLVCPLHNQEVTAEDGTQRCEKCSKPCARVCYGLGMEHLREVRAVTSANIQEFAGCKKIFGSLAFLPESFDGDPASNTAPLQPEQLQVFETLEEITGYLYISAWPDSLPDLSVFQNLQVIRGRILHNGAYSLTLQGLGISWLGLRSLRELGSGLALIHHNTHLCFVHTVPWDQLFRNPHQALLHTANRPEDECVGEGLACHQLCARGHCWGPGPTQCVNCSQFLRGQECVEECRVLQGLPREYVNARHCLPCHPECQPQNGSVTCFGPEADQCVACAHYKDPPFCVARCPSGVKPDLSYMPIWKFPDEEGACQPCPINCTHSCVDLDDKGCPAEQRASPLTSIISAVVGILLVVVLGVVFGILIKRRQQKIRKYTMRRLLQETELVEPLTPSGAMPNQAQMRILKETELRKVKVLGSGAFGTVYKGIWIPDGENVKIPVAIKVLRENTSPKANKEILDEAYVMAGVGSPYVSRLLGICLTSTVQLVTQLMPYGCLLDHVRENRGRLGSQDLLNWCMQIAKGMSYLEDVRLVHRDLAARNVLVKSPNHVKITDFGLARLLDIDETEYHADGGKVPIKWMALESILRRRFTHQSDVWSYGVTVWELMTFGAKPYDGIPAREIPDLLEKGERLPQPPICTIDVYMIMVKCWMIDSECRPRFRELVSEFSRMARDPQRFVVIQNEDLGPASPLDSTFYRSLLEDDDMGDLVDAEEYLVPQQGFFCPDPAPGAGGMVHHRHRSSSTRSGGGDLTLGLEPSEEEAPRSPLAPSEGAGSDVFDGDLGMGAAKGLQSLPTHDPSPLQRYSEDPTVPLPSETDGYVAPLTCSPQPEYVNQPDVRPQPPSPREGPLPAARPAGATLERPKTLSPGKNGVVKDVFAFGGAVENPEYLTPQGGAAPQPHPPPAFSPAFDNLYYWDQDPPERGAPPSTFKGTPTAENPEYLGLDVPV
A short description of assay [3]: SK-BR-3 cell growth inhibitors, pilot screen, 24 h, human (AID 572).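 Note: compound exposure lasted between 18 and 24 h rather than exactly 24 h; 100% = carrier-treated control wells.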 The following applies: SK-BR-3 viability, CellTiter-Glo luminescence, at 10 µM, stronger effect = lower value.
Assay [4] in a line: HUVEC growth inhibition – cell-based, human, primary screen (AID 575;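 active = viability at or below 30% in both replicate assays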;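 note: 100% = median of untreated cell wells with 0.1% DMSO on each plate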). The note with it: HUVEC proliferation, CellTiter-Glo luminescence, 72 h; at 10 µM; stronger effect = lower value. The method, boiled down: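 Assay system: primary human umbilical vein endothelial cells / Buffer or medium: endothelial basal medium with 2% FBS plus growth supplements / Compound dosing: one dose, 10 µM final, 0.1% DMSO / Timing: 72 h treatment at 37 °C / Signal: CTG luminescence / Benchmarks: 32 DMSO-only cell-control wells (high), 32 MePR drug-control wells (low) per plate / Plate: collagen-coated 384-well format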

The nature of assay [5]: growth inhibitors of H69AR lung tumor, primary screen, human, duplicate replicates (AID 580;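 active = viability at or under a set limit in both replicates, limit being median viability minus 3 SD, cut at about 48% in these data, passing the limit was not always enough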;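 note: 100% = mean luminescence of untreated wells and 0% = no signal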). The following applies: H69AR lung tumor cells viability, ATP luminescence, 72 h; at 10 µM; stronger effect = lower value.
Assay [6] can be described thus: reversal of MRP1-mediated doxorubicin resistance, pilot screen, H69AR cells, doxorubicin co-treatment (AID 601;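 active = viability loss from added drug above about 55%, and viability with drug at most 40%, in both replicates, limit read from the data, passing the limit was not always enough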). The note with it: CellTiter-Glo, 72 h, at 10 µM; for differential viability (reversal): stronger effect = higher value.
Assay [7] can be described thus: 384-well plate pilot, post-Golgi transport modulator project, inhibition of yeast transport mutant growth (AID 636; in the data active = inhibition above about 31%). The following applies: absorbance 615 nm, about 18 h, stronger effect = higher value.
A short description of assay [8]: growth suppression of yeast trafficking mutant, preliminary HTS, modulators of trafficking downstream of Golgi apparatus project, 1536-format plate, OD 615 nm (AID 637; in the data active = inhibition above about 30%). The note with it: yeast transport mutant growth, absorbance 615 nm, 18 h; stronger effect = higher value.
Where [9] appears, read: H69AR cells + 2 uM doxorubicin, measured here: viability with 2 uM doxorubicin, stronger effect = lower value.
Setting [10] is: H69AR cells, compound alone cytotoxicity.

Here are results for 13 compounds from PubChem BioAssay.

Molecules are shown by their SMILES. Calls of active or inactive are those of the source.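 Rule for the calls, unless noted: active = viability at or below 10% of carrier control in both of two separate runs; inconclusive = viability at or below 10% in only one of the two runs; inactive = the rest.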

With `O=C(CSc1ncc(-c2ccc(F)cc2)[nH]1)N1CCCCC1`, the viability in assay [1] was 91%; in assay [3], 91% (inactive); in assay [4] it was 92.6% (inactive); in assay [5] it was 91.3% (inactive); in assay [6] (setting [9]), 89%; in assay [6] (setting [10]), 91.3%. Also, in assay [2], the Her2 level was 124% (inactive). In addition, in assay [6] (H69AR cells + 2 uM doxorubicin), the differential viability (reversal) is 2.38% (inactive). Besides, the values for the inhibition in assay [7] and in assay [8] were -2.95% (inactive) and 0% (inactive), respectively.

Regarding `CC(C)C1C2=C(CC(C)(C)CC2=O)ON1c1ccccc1` (stereo not given), the viability in assay [1] is 90%; in assay [3], 90% (inactive); in assay [4] it was 95.8% (inactive); in assay [5], 93% (inactive); in assay [6] (setting [9]) it was 95.7%; in assay [6] (setting [10]), 93%. For the same compound, in assay [2], the Her2 level is 90% (inactive). Moreover, the differential viability (reversal) in assay [6] (H69AR cells + 2 uM doxorubicin) was -2.63% (inactive). For the same compound, the inhibition in assay [7] is -1.6% (inactive); in assay [8] it was -0.48% (inactive).

In the case of `CC(C)CN(C(=O)COC(=O)Cc1n[nH]c(=O)c2ccccc12)C1CCS(=O)(=O)C1` (stereo not given), the viability in assay [1] is 97.5%; in assay [3], 97.5% (inactive); in assay [4], 93.6% (inactive); in assay [5] it was 90.1% (inactive); in assay [6] (setting [9]) it was 85.7%; in assay [6] (setting [10]), 90.1%. Moreover, in assay [2], the Her2 level was 98.5% (inactive). In addition, the differential viability (reversal) in assay [6] (H69AR cells + 2 uM doxorubicin) is 4.47% (inactive). The inhibition in assay [7] is -3.12% (inactive); in assay [8] it was -1.75% (inactive).

`Cc1ccccc1N(CC(=O)NCC1CCCO1)C(=O)C1(C)CC(=O)N=C2C=CC=CN21` (stereo not given): the viability in assay [1] is 96%; in assay [3], 96% (inactive); in assay [4], 104% (inactive); in assay [5], 98.7% (inactive); in assay [6] (setting [9]) it was 100%; in assay [6] (setting [10]), 98.7%. Moreover, the Her2 level in assay [2] was 96.5% (inactive). The differential viability (reversal) in assay [6] (H69AR cells + 2 uM doxorubicin) was -1.7% (inactive). The inhibition was -1.05% (inactive) in assay [7] and -10.5% (inactive) in assay [8].

With `CC(=O)Oc1ccc(-c2ccc(C(=O)O)cc2)cc1`, the viability in assay [1] is 87%; in assay [3] it was 87% (inactive); in assay [4] it was 94.5% (inactive); in assay [5], 107% (inactive); in assay [6] (setting [9]), 88.8%; in assay [6] (setting [10]), 107%. Further, in assay [2], the Her2 level is 110% (inactive). For the same compound, the differential viability (reversal) in assay [6] (H69AR cells + 2 uM doxorubicin) was 18.3% (inactive). Besides, the inhibition was -0.64% (inactive) in assay [7] and -7.83% (inactive) in assay [8].

Turning to `CCn1c(SCC(=O)Nc2nc(C)cs2)nnc1-c1ccco1`, the viability in assay [1] is 106%; in assay [3], 106% (inactive); in assay [4], 110% (inactive); in assay [5], 92% (inactive); in assay [6] (setting [9]), 87.7%; in assay [6] (setting [10]), 92%. Further, the Her2 level in assay [2] was 87.5% (inactive). In addition, the differential viability (reversal) in assay [6] (H69AR cells + 2 uM doxorubicin) is 4.38% (inactive). For the same compound, the figures for the inhibition in assay [7] and in assay [8] were -3.33% (inactive) and -2% (inactive), respectively.

Regarding `COc1ccc(NC(=O)C(C)Oc2ccc(/C(C)=N\O)cc2)cc1` (stereo not given), the viability is 122% in assay [1]; 122% (inactive) in assay [3]; 91.9% (inactive) in assay [4]; 90.4% (inactive) in assay [5]; 83.3% in assay [6] (setting [9]); 90.4% in assay [6] (setting [10]). The Her2 level in assay [2] is 92% (inactive). Moreover, the differential viability (reversal) in assay [6] (H69AR cells + 2 uM doxorubicin) was 7.12% (inactive). Further, the figures for the inhibition in assay [7] and in assay [8] were -7.33% (inactive) and -0.32% (inactive), respectively.

Turning to `Cc1ccc(NC(=O)c2ccccc2O)cc1`, the viability in assay [1] was 93.5%; in assay [3], 93.5% (inactive); in assay [4], 86.9% (inactive); in assay [5], 89.2% (inactive); in assay [6] (setting [9]), 89.4%; in assay [6] (setting [10]) it was 89.2%. Besides, the Her2 level in assay [2] was 87.5% (inactive). The differential viability (reversal) in assay [6] (H69AR cells + 2 uM doxorubicin) was -0.22% (inactive). Moreover, the inhibition in assay [7] was -1.49% (inactive); in assay [8], -2.7% (inactive).

Consider `Cc1ccccc1CNS(=O)(=O)c1ccc2c(c1)OCCO2`, for which the viability in assay [1] is 95.5%; in assay [3], 95.5% (inactive); in assay [4] it was 83.6% (inactive); in assay [5], 109% (inactive); in assay [6] (setting [9]), 92%; in assay [6] (setting [10]), 109%. Also, the Her2 level in assay [2] was 104% (inactive). For the same compound, the differential viability (reversal) in assay [6] (H69AR cells + 2 uM doxorubicin) is 17.3% (inactive). In addition, the inhibition is -5.47% (inactive) in assay [7] and -6.77% (inactive) in assay [8].

Take `O=C(NCc1ccco1)C1CCN(C(=O)c2cc3sccc3n2Cc2ccc(F)cc2)CC1`: the viability in assay [1] is 94.5%; in assay [3] it was 94.5% (inactive); in assay [4], 56.1% (inactive); in assay [5], 67.1% (inactive); in assay [6] (setting [9]) it was 73.7%; in assay [6] (setting [10]), 67.1%. Also, the Her2 level in assay [2] is 62.5% (inactive). Also, the differential viability (reversal) in assay [6] (H69AR cells + 2 uM doxorubicin) was -6.56% (inactive). In addition, the inhibition in assay [7] was -5.87% (inactive); in assay [8], 5.74% (inactive).

As to `CC1CCC2C(C1)c1sc(=O)[nH]c1SC2(C)C` (stereo not given), the viability is 85% in assay [1]; 85% (inactive) in assay [3]; 60.5% (inactive) in assay [4]; 106% (inactive) in assay [5]; 103% in assay [6] (setting [9]); 106% in assay [6] (setting [10]). In assay [2], the Her2 level is 111% (inactive). Moreover, the differential viability (reversal) in assay [6] (H69AR cells + 2 uM doxorubicin) was 2.79% (inactive). The values for the inhibition in assay [7] and in assay [8] were 0.9% (inactive) and 13.2% (inactive), respectively.

`Cc1ccc(S(=O)(=O)Cn2nnnc2CN(Cc2ccco2)CC2CCCO2)cc1` (stereo not given): the viability in assay [1] was 90%; in assay [3], 90% (inactive); in assay [4] it was 110% (inactive); in assay [5] it was 83.3% (inactive); in assay [6] (setting [9]), 84%; in assay [6] (setting [10]) it was 83.3%. Moreover, in assay [2], the Her2 level was 96.5% (inactive). Further, in assay [6] (H69AR cells + 2 uM doxorubicin), the differential viability (reversal) is -0.665% (inactive). The inhibition was -2.53% (inactive) in assay [7] and 44.8% (active) in assay [8].

As for `O=C(NCCCN1CCCC1=O)c1ccc2c(c1)NC(=O)C(N1CCOCC1)S2` (stereo not given), the viability in assay [1] was 143%; in assay [3], 143% (inactive); in assay [4], 115% (inactive); in assay [5], 89.5% (inactive); in assay [6] (setting [9]) it was 83.3%; in assay [6] (setting [10]) it was 89.5%. The Her2 level in assay [2] is 94.5% (inactive). In assay [6] (H69AR cells + 2 uM doxorubicin), the differential viability (reversal) was 6.1% (inactive). Also, the values for the inhibition in assay [7] and in assay [8] were -6.4% (inactive) and 0.82% (inactive), respectively.
